High-throughput results as filed in PubChem BioAssay.
SENP8 block-1: blocks the human protease SENP8; Q96LD8; purified SENP8, Z-RLRGG-aminoluciferin cleavage, luminescence; inhibition, % at 10 µM; 330,000 tested, 1.2% active; AID 2540; in the data active = inhibition above about 50%
Target sequence (Q96LD8 whole entry, looked up): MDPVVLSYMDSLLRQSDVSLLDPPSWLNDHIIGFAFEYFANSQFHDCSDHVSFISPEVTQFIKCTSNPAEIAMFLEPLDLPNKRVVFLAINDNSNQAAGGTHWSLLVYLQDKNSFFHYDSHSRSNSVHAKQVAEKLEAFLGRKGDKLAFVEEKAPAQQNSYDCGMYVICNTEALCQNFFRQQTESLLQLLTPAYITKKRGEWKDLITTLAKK
SENP6 inh: SENP6 protease inhibition | Q9GZR1 | Recombinant SENP6 catalytic domain, aminoluciferin luminescence | inhibition, % at 10 µM | 330,000 tested, 1.8% active;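 active = inhibition above about 50% at the single tested dose, limit read from the data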;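 also: plate controls were DMSO wells with enzyme for no effect and DMSO wells lacking enzyme for full effect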
Apaf-1 inh: human Apaf-1 inhibition; O14727; reconstituted apoptosome caspase-3 activity, DEVD-Rh110 fluorescence; inhibition, % at 20 µM; 330,000 tested, 0.71% active; AID 489030; active = inhibition of at least 40% at 20 µM;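 also: plate controls were DMSO wells for no effect and DEVD-CHO caspase inhibitor wells for full effect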
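System – cell-free apoptosome with Apaf-1, procaspase-3 and caspase-9 · Buffer or medium – pH 7.5 Hepes buffer with CHAPS, BSA, DTT · Also added – cytochrome c with DEVD-Rh110 · Times – 30 min compound preincubation, 50 min activation, room temperature · Technique – Rh110 fluorescence intensity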
SENP8 block-2: blocks human SENP8 cleavage of Nedd8 substrate; Q96LD8; recombinant SENP8, Nedd8 substrate fluorescence; inhibition, % at 20 µM; 360,000 tested, 0.64% active; AID 602440; in the data active = inhibition mostly above about 40%, no sharp cut-off; inactive = mostly below about 27%
UBC13 polyUb: inhibitors of human UBC13 polyubiquitin chain formation | AID 485273 | inhibition, % at 20 µM | 330,000 tested, 0.47% active | P61088 | TR-FRET; in the data active = inhibition above about 45%, passing the limit was not always enough
SENP7 block: inhibitors of human SENP7 protease; Q9BQF6; recombinant SENP7, Z-RLRGG-aminoluciferin luminescence, 40 min; inhibition, % at 5 µM; 330,000 tested, 1.5% active; AID 434973;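 active = inhibition above about 50% at the single test dose, limit read from the data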;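 also: plate controls were DMSO with enzyme for no effect and no enzyme buffer wells for full effect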
Target sequence (Q9BQF6 706-1050 limits assumed): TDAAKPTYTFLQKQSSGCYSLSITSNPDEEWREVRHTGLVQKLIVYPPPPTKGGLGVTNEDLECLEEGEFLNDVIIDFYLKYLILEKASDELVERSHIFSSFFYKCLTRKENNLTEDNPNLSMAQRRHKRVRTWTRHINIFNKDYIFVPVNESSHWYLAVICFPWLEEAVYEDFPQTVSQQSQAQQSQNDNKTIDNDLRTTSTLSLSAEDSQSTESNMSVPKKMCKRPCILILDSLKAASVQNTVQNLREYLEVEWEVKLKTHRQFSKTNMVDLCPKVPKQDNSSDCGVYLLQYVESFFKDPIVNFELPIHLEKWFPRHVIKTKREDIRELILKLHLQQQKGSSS
Apaf-1 inh conf: Apaf-1 inhibition, single-dose confirmed. shares compounds with Apaf-1 inh. reconstituted apoptosome, caspase-3 DEVD-Rh110 fluorescence. inhibition, % at 20 µM. 1,800 tested, 25% active;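 active = mean inhibition of at least 40% at 20 µM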;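 also: plate controls were DMSO wells for no effect and DEVD-CHO caspase inhibitor control wells for full effect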
Rh110 quench: Rh110 signal interference in Apaf-1 inhibitor counter-screen; shares compounds with Apaf-1 inh; Rh110 fluorescence interference, quenched caspase reaction; activation (fluorescence interference), % at 20 µM; 1,800 tested, under 10 active; AID 504615;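 active = signal rise of 40% or more at 20 µM, treated as a fluorescence artifact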
Apaf1 inh interf: shows fluorescence interference in the Apaf-1 inhibitor assay format. shares compounds with Apaf-1 inh. fluorescence interference counterscreen, Apaf-1 assay format. IC50, µM. 460 tested, under 10 active; call rule not given here
An asterisk follows results filed as active; · = no result given; ! = repeats disagree. Sampled rows, rich in hits. Any-hit rate of the full collection: about 3.1%.

SMILES	SENP8 block-1	SENP6 inh	Apaf-1 inh	SENP8 block-2	UBC13 polyUb	SENP7 block	Apaf-1 inh conf	Rh110 quench	others
COc1ccc(CC(=O)N(Cc2ccccc2)c2ccc(C)cc2)cc1S(=O)(=O)N1CCOCC1	-13	-7	43*	-15	28	6	43*	6	Apaf1 inh interf=>100
CCO/C=C1/C(=O)N(CC)c2ccccc21	0	-4	-4	16	24	-2	·	·
O=C(COC(=O)c1ccc([N+](=O)[O-])s1)NC(c1ccccc1)c1ccccc1	46	14	16	27	-1	18	·	·
FC(F)(F)Oc1ccccc1C(c1nnnn1C1CCCC1)N1CCN(C/C=C/c2ccccc2)CC1 (stereo not drawn)	·	·	·	12	·	·	·	·
CN(C)CCCN(C(=O)CCc1ccccc1)c1nc2ccc(Cl)cc2s1	-8	-20	44*	27	36	3	12	10
O=C(Nc1cccc(Cl)c1)c1csc([C@H]2C[C@H](O)[C@@H](CO)O2)n1	·	·	·	16	·	·	·	·
Cc1ccc(S(=O)(=O)N2CCC(C(=O)OCC(=O)N(C)CC(=O)Nc3ccc(F)cc3)CC2)cc1C	-1	0	52*	10	4	-2	19	-2
CSc1ccccc1NC(=O)COc1ccc2c(c1)OCO2	6	4	45*	2	28	16	38	8
[O-]C(=C(C(=S)Nc1cccc2ccccc12)[n+]1cccc(CO)c1)c1ccc(Cl)s1	·	·	·	-445	·	·	·	·
Cc1cc(C)c(S(=O)(=O)Nc2ccc3c4c(cccc24)CC3)c(C)c1	0	-6	43*	-71	5	-1	16	7
COc1ccc(NCc2cc3cc(OC)ccc3[nH]c2=O)cc1	4	23	47*	-288	-34	6	62*	6	Apaf1 inh interf=>100
O=C(O)c1ccc(NC2=C(N3CCOCC3)C(=O)c3ccccc3C2=O)cc1	12	43	68*	53*	-22	3	51*	-1	Apaf1 inh interf=>100
CC(=O)Nc1ccc(-c2ccnc3c2CC(C)(C(=O)Nc2ccc(F)c(Cl)c2)O3)cc1 (stereo not drawn)	·	·	·	-23	·	·	·	·
COc1ccc(OCc2cc(C(=O)NC3CCOCC3)no2)c2ccccc12	18	14	41*	36	-18	5	37	-3
O=C1Nc2cc(Cl)c(Cl)cc2N(O)N1c1cccc(Cl)c1	-9	-12	44*	11	2	-2	13	-2
O=C(Cn1cc2c(n1)CCCC2)NCCCN1CCCC1	-6	0	41*	5	15	-14	39	0
CCCS(=O)(=O)NC(=O)C1(C)CCCN(C(=O)c2ccc(OC)cc2)C1 (stereo not drawn)	·	·	·	29	·	·	·	·
CN1CCN(c2ccc(NC(=O)c3cc(S(N)(=O)=O)ccc3N3CCOCC3)cc2)CC1	-13	-9	40*	9	8	-3	5	8
O=C(/C=C/c1cccc(Cl)c1)Nc1ccncc1	-10	-2	6	8	-3	-4	·	·
CC(C)c1ccc(NC(=O)c2cc(Br)ccc2Br)cc1	-14	-16	14	-48	-13	-6	·	·
Cc1ccc(-c2c(C(=O)Nc3ccccc3C)c(C)[nH]c(=S)c2C#N)o1	-1	10	16	-28	18	-2	·	·
C[C@H](CO)N1C[C@H](C)[C@@H](CN(C)S(=O)(=O)c2ccc(-n3cccn3)cc2)OCc2cn(nn2)CCCC1=O	·	·	·	6	·	·	·	·
COc1ccc(CCNC(=O)C(=O)NCC2CCCN2S(=O)(=O)c2ccc(OC)cc2)cc1 (stereo not drawn)	-5	-2	61*	-4	-2	4	12	11
COc1ccc2oc(=O)c(C(=O)Nc3cccc(C(C)=O)c3)cc2c1	-7	-15	-8	-107	-1	-8	·	·
O=C1C(=O)c2c(C(=O)c3ccccc3)coc2-c2ccccc21	5	37	55*	61*	-62	8	36	14
SMILES	SENP8 block-1	SENP6 inh	Apaf-1 inh	SENP8 block-2	UBC13 polyUb	SENP7 block	Apaf-1 inh conf	Rh110 quench	others
Cc1ccccc1OCC(=O)Nc1ccc(N2CCOCC2)cc1N1CCOCC1	0	5	4	18	-1	1	·	·
CCO[C@@H]1OC(C(=O)N2CCN(Cc3ccc4c(c3)OCO4)CC2)=C[C@H](c2ccc(C(F)(F)F)cc2)[C@H]1CCCO	-11	-18	42*	2	16	-11	20	16
Cc1c(CCC(C)C)c(=O)n2c([nH]c3ccccc32)c1C#N	18	-21	60*	-480	-4	46	65*	-2	Apaf1 inh interf=>100
COc1ccc(S(=O)(=O)NCc2ccc3c(c2)cc(C)n3C)cc1	-1	-25	51*	-62	-4	0	17	3
CC(C)C[C@@H](C(=O)NC1CCN(Cc2ccccc2)CC1)N1C(=O)N2CCc3c([nH]c4ccccc34)[C@@]2(C)C1=O	-14	-16	45*	20	35	9	17	-1
COc1ccc(NC2=C(NCCO)C(=O)c3ccccc3C2=O)cc1	29	46	70*	36	-41	10	45*	6	Apaf1 inh interf=>100
CC(C)(C)c1ccc(C(=O)Nc2sc3c(c2C(=O)O)CCC3)cc1	-5	-10	17	-238	-10	-10	·	·
Cc1csc(NC(=O)c2cnc3ccccc3n2)n1	2	20	5	4	-11	12	·	·
Cn1c(NC(=O)c2ccc(Cl)s2)cc(=O)n(C)c1=O	-1	-12	66*	18	3	6	10	-3
COC1OCC(O)C(NC(=O)N(C)N=O)C1O (stereo not drawn)	·	·	·	20	·	·	·	·
CCOc1cc(NC(=O)c2ccccn2)c(OCC)cc1NC(=O)c1ccccc1	0	4	-4	-16	1	5	·	·
Cc1cc2cc(CNS(=O)(=O)c3ccccc3)ccc2n1C	-9	-4	61*	-38	4	-14	12	5
Cc1cccc(C)c1NC(=O)C1c2ccccc2OCC(=O)N1CCc1c[nH]c2ccccc12 (stereo not drawn)	·	·	·	14	·	·	·	·
COc1ccc(F)cc1-c1cc(NC=O)c2ncc(-c3cccc(C(F)(F)F)c3)n2c1	·	·	·	-398	·	·	·	·
Nc1ccc2cn[nH]c2c1	7	0	52*	26	-16	5	30	-5
CCOC(=O)c1c2c(n(C)c1C)C(=O)C(=O)c1ccc(Br)cc1-2	93*	94*	96*	114*	-61	97*	72*	6	Apaf1 inh interf=>100
Cc1cccc(S(=O)(=O)NC(=O)C2(C)CCN2C(=O)Cc2ccc(-c3ccccc3)cc2)c1 (stereo not drawn)	·	·	·	6	·	·	·	·
CCc1nc2ccc(C(=O)N(CC)CCN(C)C)cn2c1N(CC)CCOC	·	·	·	-12	·	·	·	·
